Experimental data from PMC11100303 (RSC Advances, 2024).

Legend:
[1] = Thermogravimetric analysis; type: physicochemical; settings: TGA, 30 to 350 °C at 10 °C min^−1, nitrogen
In short: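 Samples of 2–5 mg weighed into platinum pans and heated from 30 to 350 °C at 10 °C min−1 under nitrogen purge at 25 mL min−1. T5% taken as the temperature at 5% loss of total sample mass.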

[2] = pH of compound dissolved in water; type: physicochemical; settings: mean ± S.D., n = 3
[3] = tested on: Human endocervical epithelial cell line (A2EN); experiment: Crystal violet staining for cervical cell morphology; type: cell-based; settings: 24 h treatment, even at 100 mM
[4] = tested on: Human endocervical epithelial cell line (A2EN); experiment: MTT assay for cervical cell proliferation / viability; type: cell-based; settings: 24 h treatment, even at high concentrations of 50 mM

Structure (SMILES) | T5% (onset temperature at 5% mass loss) [1] [°C] | pH [2] | Morphological changes of cervical epithelial cells [3] | Effect on cervical epithelial cell viability [4]
O=C(O)C(O)Cc1ccccc1 [L-PLA, 2-hydroxy-3-phenylpropanoic acid] | 156.07 | 3.2 ± 1.6 | – | –
C[N+](C)(C)C[C@H](O)CC(=O)[O-] [carnitine, L-Carnitine] | 189.9 | – | – | –
C[N+](C)(C)CCO.O=C([O-])[C@H](O)Cc1ccccc1 [Chol : D-PLA (1 : 1)] | 94.3 | 9.02 ± 1.7 | no morphological changes were observed | did not significantly reduce cervical epithelial cell viability
O=C(O)C(O)Cc1ccccc1 [D-PLA, 2-hydroxy-3-phenylpropanoic acid] | – | 2.9 ± 1.2 | – | –
